Experimental data: BindingDB's records for PubMed 35349261 (Hospital Regional Universitario, 2022)
pIC50: −log10 of the molar value.

Target: T1, Glucagon-like peptide 1 receptor (Rattus norvegicus, UniProt P32301)
T1 sequence (P32301 whole entry): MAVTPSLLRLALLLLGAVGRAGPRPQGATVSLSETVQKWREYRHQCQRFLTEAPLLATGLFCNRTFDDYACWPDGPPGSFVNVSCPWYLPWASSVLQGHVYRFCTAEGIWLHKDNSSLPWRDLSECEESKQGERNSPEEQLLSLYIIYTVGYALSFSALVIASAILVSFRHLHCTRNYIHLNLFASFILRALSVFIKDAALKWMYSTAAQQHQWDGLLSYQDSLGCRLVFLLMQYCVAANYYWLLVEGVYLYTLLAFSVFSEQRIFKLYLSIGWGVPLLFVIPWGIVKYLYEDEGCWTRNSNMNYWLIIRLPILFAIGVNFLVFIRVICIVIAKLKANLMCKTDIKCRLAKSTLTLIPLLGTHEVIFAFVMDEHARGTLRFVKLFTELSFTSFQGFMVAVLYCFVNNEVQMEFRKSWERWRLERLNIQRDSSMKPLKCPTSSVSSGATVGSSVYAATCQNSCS
Test: Positive allosteric modulator activity at GLP-1R in rat INS1 beta-cells assessed potentiation of GLP-1(7-36)NH2 induced insulin secretion at 0.1 nM incubated for 30 mins in presence of exendin(9-39)NH2 by ELISA
Outline: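 Rat INS-1E cells in RPMI 1640 with 10% fetal calf serum at 37 °C, 7.5% CO2. Cells were detached, washed and plated at 100,000 cells/well, then held in glucose-free medium for 1.5 h. […] Insulin in the medium was read by ELISA; data are triplicate.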

pIC50: 8.20
SMILES: FC(F)(F)c1ccc(-c2noc(CN3CCCC(CN4CCOCC4)C3)n2)cc1 (stereo unspecified)
